As a reminder, the inhibition is the relative decrease from the control value, in per cent. The term IC50 denotes the concentration needed to halve the response being measured. As a reminder, the AUC(0-t) is exposure summed from dosing to a finite time, without extrapolation to infinity. Lower therefore signals low exposure.

The values that follow come from ChEMBL document CHEMBL4406821, “Novel dual inhibitors targeting CDK4 and VEGFR2 synergistically suppressed cancer progression and angiogenesis” (Eur J Med Chem, 2019).

Data set [1] addresses Inhibitor of nuclear factor kappa-B kinase subunit alpha (Homo sapiens) (UniProt O15111). Kind of data set: Inhibition of recombinant human full length IKKalpha at 1 uM using peptide as substrate incubated for 40 mins in presence of [gamma-33P]-ATP by scintillation counting method relative to control. In outline:
(§1)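 Tested at a single 1 uM in an outsourced commercial kinase-profiling panel, read as percent inhibition. Each value is the mean of two independent experiments.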

Data set [2] has as its target Calcium/calmodulin-dependent protein kinase type IV (Homo sapiens) (UniProt Q16566). As to the kind of experiment: Inhibition of recombinant full length human CAMK4 at 1 uM using calmodulin as substrate incubated for 40 mins in presence of [gamma-33P]-ATP by scintillation counting method relative to control. The essentials:
(§2)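 Kinase panel profiling at 1 μM performed by Eurofins KinaseProfiler; percent inhibition reported as mean of two independent experiments.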

For another data set, the target named is CDK4/Cyclin D3 (Homo sapiens, UniProt P11802). As to the kind of experiment: Inhibition of recombinant full length human CDK4/Cyclin D3 using Rb-fragmen as substrate incubated for 40 mins by [gamma-33P]-ATP based radiometric assay. It is filed as protein-complex assay.
Data set [3] concerns the target Serine/threonine-protein kinase TAO1 (Homo sapiens) (UniProt Q7L7X3). Kind of data set: Inhibition of recombinant human TAO1 (1 to 327 residues) at 1 uM using myelin basic protein as substrate incubated for 40 mins in presence of [gamma-33P]-ATP by scintillation counting method relative to control.
Data set [4] can be described thus: Toxicity in NOD/SCID BALB/c mouse xenografted with human SiHa cells assessed as effect on blood parameter by measuring MPV at 40 mg/kg, po administered once two days for 4 times by hematology analyzer. It is filed as organism-based. The following applies: in vivo.
Another data set deals with SiHa. Kind of data set: Antitumor activity against human SiHa cells xenografted in orally dosed NOD/SCID BALB/c mouse assessed as reduction in Ki67 expression measured after 21 days by hematoxylin and eosin staining based immunohistochemistry. It is filed as functional, organism-based. In outline:
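Female NOD/SCID Balb/c mice, 6–8 weeks old, received 2×10^6 SiHa cells subcutaneously in the right flank. Once tumors reached 100 mm³, mice were randomized, 5 per group, and gavaged once daily for 21 days. Formalin-fixed, paraffin-embedded tumor sections were stained with Ki67 or CD31 antibody (1:100, 4 °C overnight), then biotin secondary and ABC-peroxidase/DAB, with hematoxylin counterstain.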

The target of data set [5] is Serine/threonine-protein kinase TAO2 (Homo sapiens) (UniProt Q9UL54). As to the kind of experiment: Inhibition of recombinant human TAO2 (1 to 320 residues) at 1 uM using myelin basic protein as substrate incubated for 40 mins in presence of [gamma-33P]-ATP by scintillation counting method relative to control. The essentials:
as §1

Data set [6] has as its target Protein-tyrosine kinase 6 (Homo sapiens) (UniProt Q13882). As to the kind of experiment: Inhibition of recombinant full length human BRK at 1 uM using poly(Glu, Tyr) 4:1 as substrate incubated for 40 mins in presence of [gamma-33P]-ATP by scintillation counting method relative to control. In outline: as §2
A short description of data set [7]: AUC (0 to t) in Sprague-Dawley rat at 10 mg/kg, iv by HPLC-MS analysis. It is filed as ADME, organism-based. The following applies: in vivo. In outline:
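Rats fitted with jugular vein catheters for serial blood sampling. Compound dissolved in saline with 5% (v/v) DMSO and given as a single 10 mg/kg dose iv or po after an overnight fast, n = 5 per group. Plasma isolated at once and measured by HPLC with tandem MS detection. Parameters derived by noncompartmental fitting.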

Data set [8] has as its target Dual specificity protein kinase TTK (Homo sapiens) (UniProt P33981). As to the kind of experiment: Inhibition of recombinant human full length TTK at 1 uM using MBP as substrate incubated for 40 mins in presence of [gamma-33P]-ATP by scintillation counting method relative to control.
Data set [9] concerns the target Serine/threonine-protein kinase ULK1 (Homo sapiens) (UniProt O75385). Kind of data set: Inhibition of recombinant human ULK1 (1 to 314 residues) at 1 uM using casein as substrate incubated for 40 mins in presence of [gamma-33P]-ATP by scintillation counting method relative to control. The essentials: as §1
Data set [10] has as its system Hepatocyte growth factor receptor (Homo sapiens), P08581 [Y1248H]. Kind of data set: Inhibition of recombinant human Met Y1248H mutant (974 to end residues) at 1 uM using KKKGQEEEYVFIE as substrate incubated for 40 mins in presence of [gamma-33P]-ATP by scintillation counting method relative to control.
In data set [11] the target is Serine/threonine-protein kinase TBK1 (Homo sapiens) (UniProt Q9UHD2). Kind of data set: Inhibition of recombinant human full length TBK1 at 1 uM using KRRRALS(p)VASLPGL as substrate incubated for 40 mins in presence of [gamma-33P]-ATP by scintillation counting method relative to control.
In data set [12] the test system is PI3-kinase p110-alpha/p85-alpha (Homo sapiens), P27986+P42336 [E545K]. Kind of data set: Inhibition of recombinant human full length PI3K p110alpha/p85alpha E545K mutant at 1 uM using phosphatidylinositol 4,5-bisphosphate as substrate incubated for 40 mins in presence of [gamma-33P]-ATP by scintillation counting method relative to control. It is filed as protein-complex assay.

Another data set concerns MDA-MB-231. Kind of data set: Antiproliferative activity against human MDA-MB-231 cells at 20 to 40 nM assessed as reduction in cell viability incubated for 48 hrs by EdU staining based laser scanning confocal microscopy. It is filed as functional. The essentials:
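Cells, 5×10^4, were seeded in 24-well plates and treated for 48 h. They were then labeled using an EdU Apollo 488 imaging kit with Hoechst 33342 nuclear stain and imaged by laser scanning confocal microscopy. Percent EdU-positive cells = EdU-positive/Hoechst-stained × 100%.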

For data set [13], the target named is Tyrosine-protein kinase TXK (Homo sapiens) (UniProt P42681). As to the kind of experiment: Inhibition of recombinant human TXK (256 to end residues) at 1 uM using GEEPLYWSFPAKKK as substrate incubated for 40 mins in presence of [gamma-33P]-ATP by scintillation counting method relative to control. The essentials: as §1
Data set [14] concerns the target Serine/threonine-protein kinase A-Raf (Homo sapiens) (UniProt P10398). Kind of data set: Inhibition of recombinant human A-Raf (273 to end residues) at 1 uM using myelin as substrate incubated for 40 mins in presence of [gamma-33P]-ATP by scintillation counting method relative to control. The essentials: as §2
Data set [15] addresses Angiopoietin-1 receptor (Homo sapiens) (UniProt Q02763). Kind of data set: Inhibition of recombinant human TIE2 (771 to end residues) at 1 uM using EFPIYDFLPAKKK as substrate incubated for 40 mins in presence of [gamma-33P]-ATP by scintillation counting method relative to control.
The subject of data set [16] is HeLa. Kind of data set: Induction of cell cycle arrest in human HeLa cells assessed as accumulation in G2/M phase at 80 nM incubated for 36 hrs by propidium iodide staining based flow cytometry. It is filed as functional. The essentials:
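Cells were treated with graded concentrations for 36 h, then fixed overnight in 70% ice-cold ethanol at 4°C and resuspended in PBS. Staining used 50 µg/ml PI plus 5 µg/ml RNase at 37°C for 30 min. DNA content was analysed by FACS to give G0/G1, S and G2/M fractions.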
A general note: A flow cytometer gives signals particle by particle.

Data set [17] deals with HeLa. Kind of data set: Induction of apoptosis in human HeLa cells assessed as decrease in Bcl2 expression at 80 nM incubated for 48 hrs by Western blot analysis. It is filed as functional, cell-based. The essentials: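 Cells were treated for 48 h, washed three times with PBS, and lysed in RIPA buffer. Immunoblots used anti-Rb, anti-phospho-Rb, anti-Ki67 and anti-Bcl-2 (each 1:1000), with β-actin as loading control.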
(In general: Immunoblotting shows a protein as a band on a membrane.)

Active and inactive are the calls of the source. No cut-off for these calls is given here.

Sequence of Inhibitor of nuclear factor kappa-B kinase subunit alpha (Homo sapiens) (O15111 whole entry): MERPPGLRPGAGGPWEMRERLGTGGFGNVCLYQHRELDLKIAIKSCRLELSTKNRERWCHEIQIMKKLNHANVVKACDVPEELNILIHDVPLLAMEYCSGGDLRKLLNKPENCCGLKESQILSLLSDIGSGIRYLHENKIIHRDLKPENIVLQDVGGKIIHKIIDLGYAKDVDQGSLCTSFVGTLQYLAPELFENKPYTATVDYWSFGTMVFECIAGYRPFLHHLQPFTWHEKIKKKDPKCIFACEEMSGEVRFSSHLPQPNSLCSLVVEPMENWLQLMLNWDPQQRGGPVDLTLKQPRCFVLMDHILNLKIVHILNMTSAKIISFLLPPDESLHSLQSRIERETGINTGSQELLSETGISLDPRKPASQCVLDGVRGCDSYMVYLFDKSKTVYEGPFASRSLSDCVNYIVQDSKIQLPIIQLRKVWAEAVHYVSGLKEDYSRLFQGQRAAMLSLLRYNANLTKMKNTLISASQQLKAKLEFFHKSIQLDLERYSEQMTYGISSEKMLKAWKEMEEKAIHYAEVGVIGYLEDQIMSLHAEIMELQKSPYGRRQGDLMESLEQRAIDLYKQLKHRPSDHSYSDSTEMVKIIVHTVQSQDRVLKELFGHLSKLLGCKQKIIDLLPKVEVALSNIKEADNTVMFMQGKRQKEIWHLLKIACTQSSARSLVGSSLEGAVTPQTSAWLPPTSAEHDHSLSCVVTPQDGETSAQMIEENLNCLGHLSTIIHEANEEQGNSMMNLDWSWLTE
Sequence of Calcium/calmodulin-dependent protein kinase type IV (Homo sapiens) (Q16566 whole entry): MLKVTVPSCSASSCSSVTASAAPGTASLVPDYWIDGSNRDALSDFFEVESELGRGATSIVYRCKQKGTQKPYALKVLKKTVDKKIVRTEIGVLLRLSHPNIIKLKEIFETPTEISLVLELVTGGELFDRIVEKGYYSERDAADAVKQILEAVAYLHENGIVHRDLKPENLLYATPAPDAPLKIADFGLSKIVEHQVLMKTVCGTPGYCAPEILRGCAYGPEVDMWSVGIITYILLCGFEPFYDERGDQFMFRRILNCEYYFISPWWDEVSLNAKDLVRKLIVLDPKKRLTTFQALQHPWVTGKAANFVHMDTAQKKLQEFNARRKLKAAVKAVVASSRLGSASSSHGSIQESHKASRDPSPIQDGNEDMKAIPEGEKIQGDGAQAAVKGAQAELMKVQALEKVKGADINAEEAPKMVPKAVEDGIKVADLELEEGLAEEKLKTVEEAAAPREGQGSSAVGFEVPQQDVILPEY
Sequence of Tyrosine-protein kinase TXK (Homo sapiens) (P42681 whole entry): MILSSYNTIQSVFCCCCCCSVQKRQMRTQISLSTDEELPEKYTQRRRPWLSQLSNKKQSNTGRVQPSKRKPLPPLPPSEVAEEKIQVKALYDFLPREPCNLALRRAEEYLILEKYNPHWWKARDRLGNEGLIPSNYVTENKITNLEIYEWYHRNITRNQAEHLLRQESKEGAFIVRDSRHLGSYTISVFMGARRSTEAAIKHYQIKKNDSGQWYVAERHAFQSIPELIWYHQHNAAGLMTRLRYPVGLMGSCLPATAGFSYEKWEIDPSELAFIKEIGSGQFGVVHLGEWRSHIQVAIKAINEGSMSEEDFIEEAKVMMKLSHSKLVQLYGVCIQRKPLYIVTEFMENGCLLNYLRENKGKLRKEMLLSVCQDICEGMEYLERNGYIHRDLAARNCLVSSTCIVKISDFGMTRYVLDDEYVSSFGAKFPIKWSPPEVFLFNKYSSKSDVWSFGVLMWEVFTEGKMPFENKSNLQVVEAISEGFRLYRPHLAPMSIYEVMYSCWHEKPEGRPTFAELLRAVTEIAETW
Sequence of Angiopoietin-1 receptor (Homo sapiens) (Q02763 whole entry): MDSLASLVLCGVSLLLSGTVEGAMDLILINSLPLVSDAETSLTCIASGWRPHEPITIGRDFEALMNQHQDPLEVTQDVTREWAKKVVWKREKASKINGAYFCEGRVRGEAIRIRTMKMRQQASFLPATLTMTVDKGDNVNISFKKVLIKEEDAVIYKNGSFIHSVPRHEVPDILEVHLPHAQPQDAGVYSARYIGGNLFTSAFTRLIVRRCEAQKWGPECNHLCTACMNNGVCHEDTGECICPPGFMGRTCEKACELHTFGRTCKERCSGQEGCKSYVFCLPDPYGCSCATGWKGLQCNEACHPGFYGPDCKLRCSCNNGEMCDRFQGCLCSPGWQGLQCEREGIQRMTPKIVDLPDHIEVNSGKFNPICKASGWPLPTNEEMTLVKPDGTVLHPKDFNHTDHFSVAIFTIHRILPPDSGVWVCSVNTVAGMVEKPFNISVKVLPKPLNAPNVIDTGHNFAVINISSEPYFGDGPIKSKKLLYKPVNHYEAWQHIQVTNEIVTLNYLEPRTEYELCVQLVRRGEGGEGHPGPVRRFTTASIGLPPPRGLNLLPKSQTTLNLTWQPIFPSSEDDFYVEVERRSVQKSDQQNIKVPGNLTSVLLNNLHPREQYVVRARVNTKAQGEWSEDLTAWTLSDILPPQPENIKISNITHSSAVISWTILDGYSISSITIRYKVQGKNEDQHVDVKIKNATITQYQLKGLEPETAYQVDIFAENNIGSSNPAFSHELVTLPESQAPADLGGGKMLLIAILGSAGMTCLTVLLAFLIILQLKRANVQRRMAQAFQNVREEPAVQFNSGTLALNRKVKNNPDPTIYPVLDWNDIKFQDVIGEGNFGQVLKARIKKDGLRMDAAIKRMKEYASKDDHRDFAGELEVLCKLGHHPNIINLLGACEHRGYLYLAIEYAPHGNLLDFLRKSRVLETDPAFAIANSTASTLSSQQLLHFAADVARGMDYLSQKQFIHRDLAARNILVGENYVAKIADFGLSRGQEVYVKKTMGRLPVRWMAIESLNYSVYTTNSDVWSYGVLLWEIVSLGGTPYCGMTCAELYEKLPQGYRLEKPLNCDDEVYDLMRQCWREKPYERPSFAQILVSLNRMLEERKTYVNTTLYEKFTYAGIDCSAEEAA
Sequence of Serine/threonine-protein kinase TAO2 (Homo sapiens) (Q9UL54 whole entry, the tested form may be a part): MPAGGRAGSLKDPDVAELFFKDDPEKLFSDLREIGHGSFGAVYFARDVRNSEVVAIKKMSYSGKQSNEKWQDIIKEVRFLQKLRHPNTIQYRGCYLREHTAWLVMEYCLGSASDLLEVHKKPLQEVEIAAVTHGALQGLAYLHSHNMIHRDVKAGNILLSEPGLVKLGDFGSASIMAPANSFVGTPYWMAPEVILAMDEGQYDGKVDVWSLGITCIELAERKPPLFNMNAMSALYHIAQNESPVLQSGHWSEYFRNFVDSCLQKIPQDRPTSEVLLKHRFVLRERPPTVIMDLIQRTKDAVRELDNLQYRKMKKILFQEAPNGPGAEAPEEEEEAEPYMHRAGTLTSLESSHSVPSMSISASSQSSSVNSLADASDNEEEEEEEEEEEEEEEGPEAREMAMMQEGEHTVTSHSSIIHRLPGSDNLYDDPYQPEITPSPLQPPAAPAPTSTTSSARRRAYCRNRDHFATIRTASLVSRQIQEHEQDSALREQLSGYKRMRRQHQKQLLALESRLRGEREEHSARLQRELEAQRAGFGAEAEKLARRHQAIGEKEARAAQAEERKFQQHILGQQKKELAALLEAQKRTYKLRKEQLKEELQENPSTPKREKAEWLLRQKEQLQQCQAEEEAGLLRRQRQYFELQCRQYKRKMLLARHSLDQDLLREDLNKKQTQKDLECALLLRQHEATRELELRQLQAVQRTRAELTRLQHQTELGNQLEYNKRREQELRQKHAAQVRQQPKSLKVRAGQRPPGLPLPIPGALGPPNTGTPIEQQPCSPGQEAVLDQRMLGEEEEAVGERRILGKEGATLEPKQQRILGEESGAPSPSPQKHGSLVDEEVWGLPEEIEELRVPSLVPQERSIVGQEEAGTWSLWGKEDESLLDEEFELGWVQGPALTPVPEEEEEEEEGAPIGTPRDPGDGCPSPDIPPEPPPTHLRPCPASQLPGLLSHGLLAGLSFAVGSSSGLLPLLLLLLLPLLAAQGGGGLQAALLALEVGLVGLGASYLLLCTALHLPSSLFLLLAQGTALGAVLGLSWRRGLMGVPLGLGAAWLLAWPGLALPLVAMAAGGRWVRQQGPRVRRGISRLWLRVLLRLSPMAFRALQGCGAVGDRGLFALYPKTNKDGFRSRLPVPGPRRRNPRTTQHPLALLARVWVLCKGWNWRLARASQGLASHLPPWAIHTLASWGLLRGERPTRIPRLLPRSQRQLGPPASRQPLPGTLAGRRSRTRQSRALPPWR
Sequence of Serine/threonine-protein kinase TAO1 (Homo sapiens) (Q7L7X3 whole entry, the tested form may be a part): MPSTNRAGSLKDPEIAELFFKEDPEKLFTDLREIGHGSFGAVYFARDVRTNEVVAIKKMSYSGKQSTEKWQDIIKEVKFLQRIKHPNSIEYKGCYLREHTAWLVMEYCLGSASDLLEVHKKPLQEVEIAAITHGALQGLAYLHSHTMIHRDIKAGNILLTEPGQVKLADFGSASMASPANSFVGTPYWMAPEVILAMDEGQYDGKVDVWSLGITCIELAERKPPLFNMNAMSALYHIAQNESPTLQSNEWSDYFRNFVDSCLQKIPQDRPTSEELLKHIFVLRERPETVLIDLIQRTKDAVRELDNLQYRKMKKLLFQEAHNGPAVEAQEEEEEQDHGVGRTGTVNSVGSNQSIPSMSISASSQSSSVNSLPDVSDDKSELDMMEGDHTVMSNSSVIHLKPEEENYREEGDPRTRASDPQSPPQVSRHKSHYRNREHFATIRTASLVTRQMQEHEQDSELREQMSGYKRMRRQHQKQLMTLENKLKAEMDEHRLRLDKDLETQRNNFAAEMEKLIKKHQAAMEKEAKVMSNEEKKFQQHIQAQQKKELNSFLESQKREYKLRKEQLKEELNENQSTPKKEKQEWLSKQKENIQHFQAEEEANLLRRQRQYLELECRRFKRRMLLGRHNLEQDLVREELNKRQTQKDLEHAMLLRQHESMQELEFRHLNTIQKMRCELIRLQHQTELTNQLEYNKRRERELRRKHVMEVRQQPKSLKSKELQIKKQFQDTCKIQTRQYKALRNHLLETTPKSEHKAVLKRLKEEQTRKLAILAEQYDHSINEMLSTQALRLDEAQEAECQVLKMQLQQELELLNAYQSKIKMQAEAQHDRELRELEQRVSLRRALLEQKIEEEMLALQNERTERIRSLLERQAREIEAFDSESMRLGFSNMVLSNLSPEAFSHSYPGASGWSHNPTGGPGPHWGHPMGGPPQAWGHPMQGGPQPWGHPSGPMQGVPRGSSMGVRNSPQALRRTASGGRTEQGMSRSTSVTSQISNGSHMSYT

Turning to `Cc1ccc(NC(=O)C2(C(=O)Nc3ccc(Nc4ncc(F)c(-c5cc(F)c6nc(C)n(C(C)C)c6c5)n4)cc3)CC2)cc1`, the inhibition was 0% in data set [1]; 6% in data set [2]; 2% in [3]; “Dose-dependent effect” in the data set on SiHa; 0% in data set [5]; 22% in data set [6]. The inhibition came to 65% in data set [8]; 0% in [9]; 40% in [10]; 9% in [11]; 2% in data set [12]; 0% in [13]. Moreover, the inhibition turned out to be 19% in data set [14] and 23% in [15]. Further, the half-maximal inhibitory concentration (IC50) at CDK4/Cyclin D3 came out at 46 nM. Moreover, in data set [4], the Activity result is on record as “Non-Toxic”. The compound also displayed an AUC(0-t) in data set [7] of 10000 ng·h/mL. The inhibition result in the data set with MDA-MB-231 is “Active”.
On to `COc1cc2nccc(Oc3ccc(NC(=O)C4(C(=O)Nc5ccc(F)cc5)CC4)cc3)c2cc1OC` [CABOZANTINIB], for which the outcome in the data set on HeLa [16] and in the data set with HeLa [17] was Active.
